Measured values: ChEMBL document CHEMBL3853270, “Influence of Birch Bark Triterpenes on Keratinocytes and Fibroblasts from Diabetic and Nondiabetic Donors” (2016)
Activity calls are given as the source filed them. The rule behind the calls is not given here.

Tests used:
Assay type in all cases: functional
Keratinocyte [1] = test: Effect on ECM related gene expression in non-diabetic young human primary keratinocytes assessed as FBN1 mRNA levels at 1.96 uM after 6 hrs by qPCR analysis
Method in brief: (§1)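 Primary keratinocytes from nondiabetic young and adult and diabetic adult donors; 400 000 cells per sample, 6 h exposure at 1.96 or 9.81 μM. RNA extracted and read on a high-throughput qPCR chip. Results are fold change versus 0.1% DMSO solvent control from 5−7 independent experiments over two donors per group, SD, one-way ANOVA with Bonferroni post-test.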

Keratinocyte [2] = test: Effect on pro-inflammatory related gene expression in non-diabetic young human primary keratinocytes assessed as PTGS2 mRNA levels at 1.96 uM after 6 hrs by qPCR analysis
Keratinocyte [3] = test: Effect on ECM related gene expression in non-diabetic adult human primary keratinocytes assessed as FBN1 mRNA levels at 1.96 uM after 6 hrs by qPCR analysis; method in brief: as §1
Keratinocyte [4] = test: Effect on growth factor related gene expression in non-diabetic adult human primary keratinocytes assessed as GDF15 mRNA levels at 1.96 uM after 6 hrs by qPCR analysis
Method in brief: (§2)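 Primary human keratinocytes (nondiabetic young or adult, diabetic adult donors) were exposed to compound for 6 h, with 0.1% DMSO as solvent control. Total RNA came from 400 000 cells per sample and was assayed on a Fluidigm Biomark high-throughput qPCR chip. Results are fold change vs solvent control, from 2−4 independent experiments on two donors per group, with SD. Groups were compared by one-way ANOVA with Bonferroni post-test.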

Keratinocyte [5] = test: Effect on growth factor related gene expression in non-diabetic adult human primary keratinocytes assessed as PDGFB mRNA levels at 1.96 uM after 6 hrs by qPCR analysis; method in brief: as §2
Keratinocyte [6] = test: Effect on transcription factor related gene expression in non-diabetic adult human primary keratinocytes assessed as JUN mRNA levels at 1.96 uM after 6 hrs by qPCR analysis
Keratinocyte [7] = test: Effect on chemokines related gene expression in diabetic adult human primary keratinocytes assessed as CXCL10 mRNA levels at 1.96 uM after 6 hrs by qPCR analysis
Keratinocyte [8] = test: Effect on pro-inflammatory related gene expression in non-diabetic young human primary keratinocytes assessed as TNF mRNA levels at 9.81 uM after 6 hrs by qPCR analysis
Keratinocyte [9] = test: Effect on chemokines related gene expression in non-diabetic young human primary keratinocytes assessed as CXCL10 mRNA levels at 9.81 uM after 6 hrs by qPCR analysis; method in brief: as §2
Keratinocyte [10] = test: Effect on transcription factor related gene expression in non-diabetic young human primary keratinocytes assessed as JUN mRNA levels at 9.81 uM after 6 hrs by qPCR analysis
Keratinocyte [11] = test: Effect on AQP3 mRNA expression levels in non-diabetic young human primary keratinocytes at 9.81 uM after 6 hrs by qPCR analysis; method in brief: as §1
Keratinocyte [12] = test: Effect on pro-inflammatory related gene expression in non-diabetic adult human primary keratinocytes assessed as PTGS2 mRNA levels at 9.81 uM after 6 hrs by qPCR analysis
Keratinocyte [13] = test: Effect on growth factor related gene expression in non-diabetic adult human primary keratinocytes assessed as PDGFB mRNA levels at 9.81 uM after 6 hrs by qPCR analysis; method in brief: as §2
Keratinocyte [14] = test: Effect on AQP3 mRNA expression levels in diabetic adult human primary keratinocytes at 9.81 uM after 6 hrs by qPCR analysis; method in brief: as §1
Fibroblast [15] = test: Effect on antiinflammatory related gene expression in diabetic adult human primary fibroblasts assessed as SOCS3 mRNA levels at 1.96 uM after 6 hrs by qPCR analysis
Method in brief: (§3)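 Primary dermal fibroblasts from one nondiabetic young, one nondiabetic adult and one diabetic adult donor; 320 000 cells per sample, 6 h at 1.96 or 9.81 μM. RNA measured on a high-throughput qPCR chip. Fold change versus 0.1% DMSO control, four independent experiments, SD, one-way ANOVA with Bonferroni post-test.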

Fibroblast [16] = test: Effect on antioxidant related gene expression in diabetic adult human primary fibroblasts assessed as SOD2 mRNA levels at 1.96 uM after 6 hrs by qPCR analysis
Fibroblast [17] = test: Effect on antiinflammatory related gene expression in non-diabetic young human primary fibroblasts assessed as NFKBIA mRNA levels at 9.81 uM after 6 hrs by qPCR analysis; method in brief: as §3
Fibroblast [18] = test: Effect on pro-inflammatory related gene expression in non-diabetic adult human primary fibroblasts assessed as IL1B mRNA levels at 9.81 uM after 6 hrs by qPCR analysis
Fibroblast [19] = test: Effect on transcription factor related gene expression in non-diabetic adult human primary fibroblasts assessed as JUN mRNA levels at 9.81 uM after 6 hrs by qPCR analysis
Fibroblast [20] = test: Effect on pro-inflammatory related gene expression in diabetic adult human primary fibroblasts assessed as IL6 mRNA levels at 9.81 uM after 6 hrs by qPCR analysis
Method in brief: (§4)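 Primary human dermal fibroblasts (young or adult nondiabetic, adult diabetic donor) were treated for 6 h against a 0.1% DMSO solvent control. RNA from 320 000 cells per sample was measured by Fluidigm Biomark high-throughput qPCR. Values are fold change relative to solvent control, from four independent experiments, with SD. One-way ANOVA with Bonferroni post-test was applied.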

Fibroblast [21] = test: Effect on growth factor related gene expression in diabetic adult human primary fibroblasts assessed as GDF15 mRNA levels at 9.81 uM after 6 hrs by qPCR analysis; method in brief: as §4
Fibroblast [22] = test: Effect on growth factors related gene expression in non-diabetic young human primary fibroblasts assessed as FGF2 mRNA levels at 1.96 uM after 6 hrs by qPCR analysis; method in brief: as §4
Fibroblast [23] = test: Effect on adhesion molecules related gene expression in non-diabetic adult human primary fibroblasts assessed as ICAM1 mRNA levels at 1.96 uM after 6 hrs by qPCR analysis
Method in brief: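 Dermal fibroblasts from nondiabetic adult and diabetic adult donors, exposed for 6 h at 1.96 or 9.81 μM. ICAM-1 and VCAM-1 mRNA measured by standard qRT-PCR, n = 3. Fold change versus 0.1% DMSO control, SD, one-way ANOVA with Bonferroni post-test.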

[24] = Effect on wound healing activity in non-diabetic adult human primary keratinocytes assessed as upregulation of MIF protein levels at 1.96 uM after 24 hrs by bead-based suspension array analysis; settings: Keratinocyte
[25] = Effect on wound healing activity in non-diabetic adult human primary keratinocytes assessed as upregulation of soluble E-selectin protein levels at 1.96 uM after 24 hrs by bead-based suspension array analysis; settings: Keratinocyte
[26] = Effect on wound healing activity in diabetic adult human primary fibroblasts assessed as upregulation of soluble ICAM1 protein levels at 1.96 uM after 24 hrs by bead-based suspension array analysis; settings: Fibroblast
Fibroblast [27] = test: Effect on actin cytoskeleton in human non-diabetic primary fibroblasts assessed as formation of thin elongated cellular body at 10 nM after 2 hrs by rhodamine phalloidin-staining based fluorescence microscopic analysis
Method in brief: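 Subconfluent cells on glass coverslips, collagen type I coated for fibroblasts; keratinocytes starved 2 days before stimulation. Exposure 2 h, then rhodamine-phalloidin staining (1:25 in PBS) and fluorescence microscopy. Controls were DMSO as solvent and PDGF (fibroblasts) or CNF1 (keratinocytes). Where used, p38-MAPK inhibitor LN 950 (100 nM) was added 30 min beforehand.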

Compound: C=C(C)[C@@H]1CC[C@]2(CO)CC[C@]3(C)[C@H](CC[C@@H]4[C@@]5(C)CC[C@H](O)C(C)(C)[C@@H]5CC[C@]43C)[C@@H]12 [BETULIN]
- fold change (FC) (Keratinocyte [1]): 1.8
- fold change (FC) (Keratinocyte [2]): 1.4
- fold change (FC) (Keratinocyte [3]): 0.9
- fold change (FC) (Keratinocyte [4]): 1
- fold change (FC) (Keratinocyte [5]): 0.8
- fold change (FC) (Keratinocyte [6]): 1.3
- fold change (FC) (Keratinocyte [7]): 6
- fold change (FC) (Keratinocyte [8]): 6
- fold change (FC) (Keratinocyte [9]): 1.7
- fold change (FC) (Keratinocyte [10]): 1.8
- fold change (FC) (Keratinocyte [11]): 1.1
- fold change (FC) (Keratinocyte [12]): 1.3
- fold change (FC) (Keratinocyte [13]): 0.9
- fold change (FC) (Keratinocyte [14]): 0.8
- fold change (FC) (Fibroblast [15]): 2
- fold change (FC) (Fibroblast [16]): 2.2
- fold change (FC) (Fibroblast [17]): 3.2
- fold change (FC) (Fibroblast [18]): 214
- fold change (FC) (Fibroblast [19]): 3.1
- fold change (FC) (Fibroblast [20]): 5.3
- fold change (FC) (Fibroblast [21]): 1.8
- fold change (FC) (Fibroblast [22]): 1.7
- fold change (FC) (Fibroblast [23]): 144
- Activity [24]: Active
- Activity [25]: Active
- Activity [26]: Active
- Activity (Fibroblast [27]): Active
